Assay [1] has as its system MDA-MB-231. Nature of the assay: Growth inhibition of human MDA-MB-231 cells at 10 uM after 72 hrs by luminescence assay. Format: functional. To be noted: MDA-MB-231, 72 h.
For assay [2], the target named is T1, Dual 3',5'-cyclic-AMP and -GMP phosphodiesterase 11A (Homo sapiens, UniProt Q9HCR9). Description: Inhibition of human recombinant PDE11A-mediated hydrolysis of cGMP after 30 mins by fluorescence polarization assay. In a few lines:
(§1)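 Recombinant human enzyme levels were PDE3B 10 units/mL, PDE4B 400 units/mL and PDE11A 50 units/mL. Enzyme was preincubated with compound or vehicle for 30 min. Substrate was then added: 50 nM TAMRA-cGMP and/or 50 nM fluorescein-cAMP. Fluorescence polarization was read. IC50 came from a 10-concentration series in quadruplicate, fitted to a four-parameter logistic.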
On the technique in general: In fluorescence polarisation assays a small probe gives low polarisation when free and higher when bound to something large.

The target of assay [3] is 3',5'-cyclic-AMP phosphodiesterase 4B (Homo sapiens, UniProt Q07343). Description: Inhibition of human recombinant PDE4B-mediated hydrolysis of cAMP after 30 mins by fluorescence polarization assay. Put shortly:
as §1

Assay [4] concerns the target T2, cGMP-specific 3',5'-cyclic phosphodiesterase (Homo sapiens, UniProt O76074). Nature of the assay: Inhibition of human recombinant PDE5 at 10 uM after 30 mins by fluorescence polarization assay.
The target in assay [5] is T2, cGMP-specific 3',5'-cyclic phosphodiesterase. Description: Inhibition of human recombinant PDE5A-mediated hydrolysis of cGMP after 30 mins by fluorescence polarization assay.
For assay [6], the target named is T3, cGMP-inhibited 3',5'-cyclic phosphodiesterase 3B (Homo sapiens, UniProt Q13370). Description: Inhibition of human recombinant PDE3B-mediated hydrolysis of cAMP after 30 mins by fluorescence polarization assay. In a few lines:
(§2)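 Recombinant human enzyme levels were PDE3B 10 units/mL, PDE4B 400 units/mL and PDE11A 50 units/mL. Enzyme was preincubated with compound or vehicle for 30 min. Substrate was then added: 50 nM TAMRA-cGMP and/or 50 nM fluorescein-cAMP. Reactions ran 1.5 h at 30 °C, followed by IMAP binding reagent for 30 min at 30 °C. Fluorescence polarization was read. IC50 came from a 10-concentration series in quadruplicate, fitted to a four-parameter logistic.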

In assay [7] the target is T3, cGMP-inhibited 3',5'-cyclic phosphodiesterase 3B. Nature of the assay: Inhibition of human recombinant PDE3B-mediated hydrolysis of cGMP after 30 mins by fluorescence polarization assay. In a few lines:
as §2

The target in assay [8] is T2, cGMP-specific 3',5'-cyclic phosphodiesterase. Description: Inhibition of human recombinant PDE5 after 30 mins by fluorescence polarization assay. Put shortly:
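Recombinant human PDE5A at 12.5 units/mL was preincubated 30 min with compound or vehicle. Then 50 nM TAMRA-cGMP was added and the mix incubated 1.5 h at 30 °C. IMAP binding reagent was added for 30 min at 30 °C and fluorescence polarization read. IC50 came from a 10-concentration series in quadruplicate, fitted to a four-parameter logistic.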

Assay [9] concerns the target T1, Dual 3',5'-cyclic-AMP and -GMP phosphodiesterase 11A. Description: Inhibition of human recombinant PDE11A-mediated hydrolysis of cAMP after 30 mins by fluorescence polarization assay. In a few lines: as §1
Assay [10] concerns MDA-MB-231. Nature of the assay: Growth inhibition of human MDA-MB-231 cells after 72 hrs by luminescence assay. Type of assay: functional, cell-based. To be noted: MDA-MB-231, 72 h. Put shortly: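 MDA-MB-231 cells grown in RPMI 1640 with 5% FBS, 2 mM glutamine and antibiotics at 37 °C, 5% CO2. Cells were harvested at 70–90% confluence, used only if viability >95%, and seeded at 5000 cells/well. Dosing followed 18–24 h later, with final DMSO 0.1%. Viability was read after 72 h by CellTiter-Glo luminescence. IC50 came from eight concentrations in quadruplicate, fitted to a four-parameter logistic.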

Some results are limits rather than exact numbers.

T1 sequence (Q9HCR9 whole entry): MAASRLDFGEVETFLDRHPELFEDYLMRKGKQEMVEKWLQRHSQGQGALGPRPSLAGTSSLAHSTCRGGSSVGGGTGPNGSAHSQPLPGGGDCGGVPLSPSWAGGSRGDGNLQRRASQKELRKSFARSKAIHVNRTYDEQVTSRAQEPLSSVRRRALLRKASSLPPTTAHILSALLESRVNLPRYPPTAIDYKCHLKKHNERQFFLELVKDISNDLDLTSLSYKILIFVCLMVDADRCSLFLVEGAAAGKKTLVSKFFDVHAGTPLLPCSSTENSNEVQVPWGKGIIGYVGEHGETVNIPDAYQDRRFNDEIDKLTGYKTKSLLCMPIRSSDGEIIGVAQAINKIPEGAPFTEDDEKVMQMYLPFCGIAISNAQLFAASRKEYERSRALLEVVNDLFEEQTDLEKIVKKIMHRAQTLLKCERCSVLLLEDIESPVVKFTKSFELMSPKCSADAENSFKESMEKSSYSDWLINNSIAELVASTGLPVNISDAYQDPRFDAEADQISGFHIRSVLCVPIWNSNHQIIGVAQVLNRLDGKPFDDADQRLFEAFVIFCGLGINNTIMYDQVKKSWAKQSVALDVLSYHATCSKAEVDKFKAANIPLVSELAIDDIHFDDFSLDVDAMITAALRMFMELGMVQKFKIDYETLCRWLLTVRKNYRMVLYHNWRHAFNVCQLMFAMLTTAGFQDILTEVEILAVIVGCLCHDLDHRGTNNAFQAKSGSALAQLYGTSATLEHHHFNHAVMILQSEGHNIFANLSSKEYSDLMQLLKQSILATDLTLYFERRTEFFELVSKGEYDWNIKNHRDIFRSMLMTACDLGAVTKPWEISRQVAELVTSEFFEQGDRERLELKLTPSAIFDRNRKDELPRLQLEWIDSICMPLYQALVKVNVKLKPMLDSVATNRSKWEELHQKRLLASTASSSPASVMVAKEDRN
T3 sequence (Q13370 whole entry): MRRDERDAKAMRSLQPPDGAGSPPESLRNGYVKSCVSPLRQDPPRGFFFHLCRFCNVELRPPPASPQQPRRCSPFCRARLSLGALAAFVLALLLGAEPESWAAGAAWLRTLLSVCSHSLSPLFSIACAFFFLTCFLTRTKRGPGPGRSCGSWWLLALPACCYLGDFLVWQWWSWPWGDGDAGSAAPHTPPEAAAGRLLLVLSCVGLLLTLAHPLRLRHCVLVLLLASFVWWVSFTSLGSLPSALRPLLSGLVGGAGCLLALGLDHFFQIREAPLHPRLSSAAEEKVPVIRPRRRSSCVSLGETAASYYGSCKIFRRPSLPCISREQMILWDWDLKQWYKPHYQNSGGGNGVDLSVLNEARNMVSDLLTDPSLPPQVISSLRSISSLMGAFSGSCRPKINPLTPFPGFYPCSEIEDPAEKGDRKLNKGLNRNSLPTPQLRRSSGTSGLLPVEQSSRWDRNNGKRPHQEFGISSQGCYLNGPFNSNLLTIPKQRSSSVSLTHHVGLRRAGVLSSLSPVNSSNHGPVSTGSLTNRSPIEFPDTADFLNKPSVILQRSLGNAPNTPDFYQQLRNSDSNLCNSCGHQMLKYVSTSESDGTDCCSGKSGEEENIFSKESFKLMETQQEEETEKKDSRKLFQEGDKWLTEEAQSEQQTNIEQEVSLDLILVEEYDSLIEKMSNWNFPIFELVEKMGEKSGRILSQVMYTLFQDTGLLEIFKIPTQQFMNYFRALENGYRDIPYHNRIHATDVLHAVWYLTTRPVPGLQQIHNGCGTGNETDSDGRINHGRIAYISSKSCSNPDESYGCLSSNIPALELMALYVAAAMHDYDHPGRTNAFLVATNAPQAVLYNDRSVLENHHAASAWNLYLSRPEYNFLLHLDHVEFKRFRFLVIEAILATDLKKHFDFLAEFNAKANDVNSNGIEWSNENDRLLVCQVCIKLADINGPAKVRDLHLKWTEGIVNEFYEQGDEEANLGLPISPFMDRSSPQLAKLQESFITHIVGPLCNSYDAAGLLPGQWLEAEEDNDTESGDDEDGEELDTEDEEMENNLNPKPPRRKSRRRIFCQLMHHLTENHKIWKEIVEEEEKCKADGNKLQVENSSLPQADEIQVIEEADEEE
Sequence of 3',5'-cyclic-AMP phosphodiesterase 4B (Q07343 whole entry): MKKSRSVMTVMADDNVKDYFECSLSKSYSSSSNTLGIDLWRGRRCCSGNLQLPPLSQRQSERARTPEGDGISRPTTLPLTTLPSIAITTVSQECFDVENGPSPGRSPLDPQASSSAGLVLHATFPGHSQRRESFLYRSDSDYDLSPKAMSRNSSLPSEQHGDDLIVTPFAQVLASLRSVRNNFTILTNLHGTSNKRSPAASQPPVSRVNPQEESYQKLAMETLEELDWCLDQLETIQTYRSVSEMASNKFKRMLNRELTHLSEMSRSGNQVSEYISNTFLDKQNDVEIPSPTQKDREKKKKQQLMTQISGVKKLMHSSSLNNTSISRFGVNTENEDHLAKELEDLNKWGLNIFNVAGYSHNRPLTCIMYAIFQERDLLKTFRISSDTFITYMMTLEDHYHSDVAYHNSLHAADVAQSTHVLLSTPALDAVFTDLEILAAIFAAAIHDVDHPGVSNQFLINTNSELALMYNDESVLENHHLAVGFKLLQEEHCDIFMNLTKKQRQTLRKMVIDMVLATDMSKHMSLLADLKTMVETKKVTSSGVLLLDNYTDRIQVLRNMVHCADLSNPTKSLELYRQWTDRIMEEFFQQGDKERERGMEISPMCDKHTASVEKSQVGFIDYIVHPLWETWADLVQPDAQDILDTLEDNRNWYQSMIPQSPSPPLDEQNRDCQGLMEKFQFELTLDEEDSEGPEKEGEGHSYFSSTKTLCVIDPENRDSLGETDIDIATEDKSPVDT

Usually inhibition stands for the percentage by which the read-out fell short of the control. As usually defined, the IC50 is the concentration needed to halve the response being measured. Turning to `CCN1CC(=O)N2[C@H](c3ccc(Cl)cc3Cl)c3[nH]c4ccccc4c3C[C@@H]2C1=O`, testing at 10 µM in the assay on MDA-MB-231 [1] gave an inhibition of 30%. The IC50 in assay [2] is 11 nM; in assay [3] it was > 50000 nM; in assay [5], 2 nM; in assay [6], > 50000 nM; in [7] it was > 50000 nM; in assay [8], 2 nM. Also, the IC50 in assay [9] is 104 nM. In assay [4], the inhibition came to 91%.

Take `CC(C)(C)N1C(=O)[C@H]2Cc3c([nH]c4ccccc34)[C@H](c3ccc(Cl)cc3Cl)N2C1=O`: the inhibition at 10 µM in the assay on MDA-MB-231 [1] was found to be 65%. In addition, the results for the IC50 (in the assay with MDA-MB-231 [10]; in assay [8]) were 640 nM and 1480 nM, respectively. Also, the inhibition in assay [4] was found to be 73%.

In the assay with MDA-MB-231 [1], `CCN1C(=O)[C@@H]2Cc3c([nH]c4ccccc34)[C@@H](c3ccc(Cl)cc3Cl)N2C1=O` showed an inhibition at 10 µM of 68%. For the same compound, the 50% inhibitory concentration (IC50) in [2] was 1500 nM; with MDA-MB-231 [10], 5370 nM; in [3] it was 3600 nM; in [5], 7 nM; in assay [6] it was > 50000 nM; in [7], > 50000 nM. Further, the IC50 in assay [8] turned out to be 7 nM; in assay [9], 13000 nM. For the same compound, the inhibition in assay [4] amounted to 95%.

For `CC(C)(C)N1C(=O)[C@@H]2Cc3c([nH]c4ccccc34)[C@H](c3ccc(Cl)c(Cl)c3)N2C1=O`, testing at 10 µM with MDA-MB-231 [1] gave an inhibition of 70%. Also, the IC50 in the assay on MDA-MB-231 [10] is 1430 nM; in assay [8], 2310 nM. Also, the inhibition in [4] was 80%.

In the assay on MDA-MB-231 [1], `CCCCN1CC(=O)N2[C@@H](c3ccc(Cl)cc3Cl)c3[nH]c4ccccc4c3C[C@@H]2C1=O` came in with an inhibition at 10 µM of 65%. The IC50 with MDA-MB-231 [10] worked out at 1200 nM; in assay [8], 1110 nM. For the same compound, the inhibition in assay [4] is 69%.

In turn, `CC(C)(C)N1C(=O)[C@@H]2Cc3c([nH]c4ccccc34)[C@@H](c3ccc(Cl)cc3Cl)N2C1=O` had an inhibition at 10 µM with MDA-MB-231 [1] of 69%. Moreover, the IC50 with MDA-MB-231 [10] came to 1260 nM; in assay [8], 70 nM. The inhibition in assay [4] amounted to 95%.

In the case of `CN1CC(=O)N2[C@H](c3ccc4c(c3)OCO4)c3[nH]c4ccccc4c3C[C@@H]2C1=O`, the IC50 in [6] and in assay [7] was > 50000 nM throughout.

In the assay with MDA-MB-231 [1], `CCN1C(=O)[C@H]2Cc3c([nH]c4ccccc34)[C@@H](c3ccc(Cl)cc3Cl)N2C1=O` returned an inhibition at 10 µM of 39%. Also, the IC50 was 310 nM in assay [2]; 34000 nM in assay [3]; 10 nM in assay [5]; > 50000 nM in assay [6]; > 50000 nM in [7]; 10 nM in assay [8]. Further, in assay [9], the IC50 worked out at 2000 nM. Moreover, the inhibition in assay [4] was determined as 95%.

As to `CCN1CC(=O)N2[C@@H](c3ccc(Cl)cc3Cl)c3[nH]c4ccccc4c3C[C@@H]2C1=O`, in the assay on MDA-MB-231 [1], testing at 10 µM gave an inhibition of 66%. Moreover, the IC50 in the assay with MDA-MB-231 [10] stood at 1540 nM; in assay [8], 260 nM. In addition, the inhibition in assay [4] turned out to be 90%.

In the case of `CCCCN1CC(=O)N2[C@@H](c3ccc(Cl)cc3Cl)c3[nH]c4ccccc4c3C[C@H]2C1=O`, at 10 µM the inhibition with MDA-MB-231 [1] was 82%. The results for the IC50 (in the assay on MDA-MB-231 [10]; in assay [8]) were 3280 nM and 4460 nM, respectively. Also, in assay [4], the inhibition was 78%.

`CC(C)(C)N1C(=O)[C@H]2Cc3c([nH]c4ccccc34)[C@@H](c3ccc(Cl)cc3Cl)N2C1=O` registered an inhibition at 10 µM with MDA-MB-231 [1] of 68%. Besides, the IC50 came to 2260 nM in the assay on MDA-MB-231 [10] and 590 nM in assay [8]. Besides, in [4], the inhibition worked out at 80%.

As for `CN1CC(=O)N2[C@@H](c3ccc(Cl)cc3Cl)c3[nH]c4ccccc4c3C[C@@H]2C1=O`, in the assay with MDA-MB-231 [1], the inhibition at 10 µM is 65%. The IC50 in the assay with MDA-MB-231 [10] was determined as 3260 nM; in [8], 1200 nM. Moreover, the inhibition in assay [4] was determined as 90%.

Compound `CN1CC(=O)N2[C@@H](c3ccc(Cl)cc3Cl)c3[nH]c4ccccc4c3C[C@H]2C1=O` registered an inhibition at 10 µM with MDA-MB-231 [1] of 70%. Also, the IC50 worked out at 7100 nM in the assay on MDA-MB-231 [10] and 850 nM in assay [8]. Moreover, the inhibition in assay [4] was 82%.

The values above are taken from ChEMBL document CHEMBL1649422, “Synthesis and molecular modeling of novel tetrahydro-β-carboline derivatives with phosphodiesterase 5 inhibitory and anticancer properties” (J Med Chem, 2011).
